# Bioassay records (PubChem BioAssay)
# An excerpt weighted towards active compounds, which were near 2.1% of everything screened.
# SMARCA2 act = SMARCA2 function activation, primary screen; activation, % at 9.1 µM; MG213 cells, MMTV-luciferase reporter, dexamethasone, overnight; AID 652017; actives 1% (n = 370,000); in the data active = activation above about 7.8%;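 note: 0% = vehicle wells and 100% = reference activator wells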
# CFTR F508del cor = CFTR F508del correction in bronchial cells | CFBE cells, YFP halide quenching; stimulated with forskolin plus potentiator P3; % fluorescence drop versus neutral controls | activity (quench increase), % at 7.58 µM | actives 0.36% (n = 350,000) | AID 720511;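 active = mean added fluorescence quench of at least 8% versus neutral control, with both replicates also reaching 8%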;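 note: cells transiently co-express mutant CFTR-F508del with the halide-sensitive YFP; corrector assay measuring rescue of mutant channel to the surface after 24 h compound exposure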
# MC4R ag barr = activates human MC4R beta-arrestin recruitment | P32245 | U2OS MC4R beta-arrestin complementation, luminescence; percent of melanotan II response, DMSO zero | activation, % at 8.9 µM | actives 0.98% (n = 360,000);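 active = activation above a per-plate cutoff, the mean activation of sample wells on that plate plus 3 SD, cut at about 8% in these data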
# MC4R antag cAMP = human MC4R antagonism in cAMP assay; MC4R-expressing cells, MTII-stimulated cAMP, LANCE TR-FRET; P32245; inhibition, % at 6.5 µM; actives 0.48% (n = 360,000); AID 540295;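 active = inhibition above its plate's cutoff, the mean of tested wells on that plate plus 3 SD, cut at about 29% in these data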;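 note: 0% = Melanotan II alone and 100% = Melanotan II plus saturating MCL0020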
#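 Assay system: U2OS-MC4R stable cell line; Also added: Melanotan II; Technique: Eu-cAMP/anti-cAMP TR-FRET, emission 671 nm; Times: 30-min compound, 1-h challenge, 1-h detection, room temperature.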
# U2OS cAMP counter = nonselective cAMP signaling inhibitor, MC4R antagonist counter-screen. shares compounds with MC4R antag cAMP. parental U2OS, forskolin cAMP, LANCE TR-FRET. inhibition, % at 6.5 µM. actives 26% (n = 1,600). AID 602193;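 active = mean inhibition over triplicates above the low-control well mean plus 3 SD, set per campaign, cut at about 13% in these data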;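 note: signal is single emission at 671 nm which falls as cellular cAMP rises; 0% = forskolin-stimulated wells and 100% = buffer without forskolin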
# MC4R antag conf = human MC4R cAMP antagonism confirmation. actives 27% (n = 1,600). shares compounds with MC4R antag cAMP. AID 602195. MC4R-expressing cells, MTII-stimulated cAMP, TR-FRET. inhibition, % at 6.5 µM; in the data active = inhibition above about 29%;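 note: 0% = agonist stimulated wells alone and 100% = agonist stimulated wells plus saturating reference antagonist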
# MC4R barr ag = human MC4R beta-arrestin agonism confirmation | activation, % at 8.9 µM | AID 602192 | shares compounds with MC4R ag barr | actives 31% (n = 2,400) | U2OS MC4R beta-arrestin recruitment, luminescence; scaled DMSO 0%, Melanotan II 100%;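 active = mean activation across replicates above the hit cutoff set in the earlier primary screen, cut at about 8% in these data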
# MOR-DOR barr ag = activates mu-delta opioid heterodimer, MC4R agonist counter-screen. shares compounds with MC4R ag barr. U2OS PathHunter beta-arrestin, beta-gal luminescence; percent of deltorphin B response, DMSO zero. activation, % at 9.2 µM. actives 5.8% (n = 2,400). AID 602194;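 active = mean activation across replicates exceeds the hit threshold derived in the earlier primary screen, cut at about 18% in these data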;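 note: 100% = deltorphin B at 0.9 µM final and 0% = DMSO alone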
# Target sequence (P35372 whole entry, looked up): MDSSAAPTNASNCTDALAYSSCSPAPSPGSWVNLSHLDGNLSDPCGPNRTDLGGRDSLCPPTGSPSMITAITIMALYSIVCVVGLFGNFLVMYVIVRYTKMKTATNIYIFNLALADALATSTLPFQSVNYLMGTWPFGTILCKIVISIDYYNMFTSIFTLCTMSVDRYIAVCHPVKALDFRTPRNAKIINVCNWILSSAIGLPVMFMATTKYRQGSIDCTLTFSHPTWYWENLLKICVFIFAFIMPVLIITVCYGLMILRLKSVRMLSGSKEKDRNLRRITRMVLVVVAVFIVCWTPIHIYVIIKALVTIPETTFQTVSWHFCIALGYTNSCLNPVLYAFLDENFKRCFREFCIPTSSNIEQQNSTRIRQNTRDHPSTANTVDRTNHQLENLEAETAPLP
# Target sequence (P41143 whole entry, looked up): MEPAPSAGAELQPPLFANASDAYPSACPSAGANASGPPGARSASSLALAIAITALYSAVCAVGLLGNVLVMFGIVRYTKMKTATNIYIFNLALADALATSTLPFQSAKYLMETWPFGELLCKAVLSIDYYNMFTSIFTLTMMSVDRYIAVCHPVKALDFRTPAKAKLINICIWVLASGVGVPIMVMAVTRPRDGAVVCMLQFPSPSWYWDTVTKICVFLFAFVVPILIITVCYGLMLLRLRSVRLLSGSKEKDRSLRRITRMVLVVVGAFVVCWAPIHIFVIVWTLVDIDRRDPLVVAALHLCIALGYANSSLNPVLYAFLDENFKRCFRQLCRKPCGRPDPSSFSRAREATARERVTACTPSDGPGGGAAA
# SMARCA2 conf = SMARCA2 activation, confirmation screen. activation, % at 9.1 µM. MG213 cells, MMTV-luciferase with dexamethasone, luminescence, overnight; MG213 cells expressing E1A, Rb sequestered; DMSO wells 0%, reference activator 100%. actives 30% (n = 3,500). shares compounds with SMARCA2 act;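 active = activation above its plate's cutoff, the mean activation of tested wells plus 3 SD, cut at about 7.9% in these data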
# VP16 Luc act = activates GAL4-VP16 luciferase, flagging SMARCA2 activator hits; shares compounds with SMARCA2 act; HEK293 GAL4-VP16 pG5luc reporter, luciferase luminescence; scaled: DMSO wells 0%, SAHA wells 100%; activation, % at 9.1 µM; actives 41% (n = 3,500);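 active = activation above the solvent-only control well mean plus 3 SD, averaged across control plates, cut at about 5.2% in these data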
# * = called active by the depositor; . = not tested or not shown.
SMILES,SMARCA2 act,CFTR F508del cor,MC4R ag barr,MC4R antag cAMP,MC4R barr ag,MOR-DOR barr ag,others
CCOC(=O)c1ccc(Nc2nc(-c3cccnc3)nc3ccccc23)cc1,0.9,.,56.9*,10.8,0.0,6.7,
Cc1nn(-c2ccccc2)c(Cl)c1/C=N/Nc1nc2ccccc2[nH]1,7.9*,.,11.6*,-1.0,3.0,10.2,
O=C(Nc1ccc2nn(-c3ccccc3)nc2c1)c1ccc(Br)o1,2.5,-2.0,13.2*,8.3,16.7*,2.8,
O=C(C1CCCCC1)N1CC[C@@H]2[C@H]1c1cc(Br)ccc1N[C@@H]2CO,.,5.6,.,.,.,.,
COc1cc(NC(=O)c2ccc(-c3ccc(Br)cc3)o2)ccc1NC(=O)C(C)C,-1.0,.,15.3*,1.9,6.0,4.1,
CC(C)(C)NC(=O)CN(C(=O)CCC(=O)Nc1nccs1)c1ccccc1F,-1.9,0.7,11.8*,10.2,-0.5,1.6,
Nc1c(C(=O)NCc2ccc3c(c2)OCO3)nnn1Cc1ccc(Br)cc1,2.5,0.2,17.5*,-4.8,7.4,9.9,
O=C(COC(=O)c1nc(Cl)c(Cl)c(Cl)c1Cl)c1ccc[nH]1,9.3*,-2.4,-2.9,38.7*,.,.,U2OS cAMP counter=11.0;MC4R antag conf=37.5*;SMARCA2 conf=20.0*;VP16 Luc act=1.0
COc1ccc(CC(N)c2csc(NC(=O)Nc3ccccc3Oc3ccccc3)n2)cc1 (configuration not stated),-2.1,0.2,12.1*,8.5,7.6,21.1*,
CC(=O)N(C)C[C@H]1Oc2cc(Br)ccc2S(=O)(=O)N([C@H](C)CO)C[C@H]1C,.,2.4,.,.,.,.,
O=C(Nc1nnc(C2CC2)s1)c1ccc(Cl)c(S(=O)(=O)N2CCc3ccccc3C2)c1,-1.3,0.9,11.3*,2.3,3.7,5.9,
Cc1ccc2nc(-c3ccc(NC(=O)CN4C(=O)NC(C)(c5ccc(OC(F)F)cc5)C4=O)cc3)sc2c1 (configuration not stated),-2.4,.,18.1*,21.1,7.2,5.9,
C[C@H]1CN([C@@H](C)CO)C(=O)c2cccc(NC(=O)C3CCCCC3)c2O[C@H]1CN(C)C,.,1.1,.,.,.,.,
COc1ccc(-c2ccc(-c3noc(-c4cccs4)n3)c(OC)n2)cc1,1.4,.,17.0*,-0.8,5.4,0.8,
CC(=O)c1cc2c(cc1NC(=O)c1ccc(C)cc1)OCCO2,-0.7,0.9,9.6*,1.2,2.0,1.2,
O=C(Nc1ccccc1)c1ccc2snnc2c1,-0.1,.,-3.3,-2.7,.,.,
N#C[C@H]1[C@H](c2ccc(C3=CCCC3)cc2)[C@H](CO)N1C(=O)NC1CCCC1,.,-4.2,.,.,.,.,
C[C@H]1CN([C@@H](C)CO)C(=O)Cc2cc(NC(=O)Cn3cnnn3)ccc2O[C@H]1CN(C)Cc1ccc(Cl)c(Cl)c1,.,-4.1,.,.,.,.,
Cc1ccc2nc(-c3ccccc3)c(Cc3cccc(F)c3)n2c1,4.0,3.8,.,.,.,.,
O=C(NC(=S)NCc1nc2ccccc2[nH]1)c1ccccc1F,4.3,1.0,-1.2,-0.7,.,.,
C[C@@H]1CN([C@H](C)CO)C(=O)c2ccccc2-c2ccccc2CO[C@H]1CN(C)C(=O)C1CC1,.,1.0,.,.,.,.,
O=C(Cc1cccc2ccccc12)NN=Cc1ccc2c(c1)CCC2,-1.1,1.1,13.3*,-3.4,6.3,4.1,
CN1CCN(C(=O)C[C@@H]2CC[C@H]3[C@@H](COc4ccc(NC(=O)C5CC5)cc4C(=O)N3C)O2)CC1,.,1.0,.,.,.,.,
CCC(=O)N1[C@H](CO)[C@H]2c3ccccc3N(C(=O)c3ccc4c(c3)OCO4)C[C@H]21,.,0.6,.,.,.,.,
Cc1ccc(C(=O)Nc2cccc(C(F)(F)F)c2)cc1NC(=O)c1c[nH]c2cc(C(F)(F)F)ccc2c1=O,1.2,2.2,-1.5,13.3,.,.,
SMILES,SMARCA2 act,CFTR F508del cor,MC4R ag barr,MC4R antag cAMP,MC4R barr ag,MOR-DOR barr ag,others
CS(=O)(=O)c1ccc(C(=O)OCC(=O)N2CCN(CCC3CCCCC3)CC2)cc1[N+](=O)[O-],-11.1,1.9,-2.9,14.8,.,.,
N#Cc1c(N)nc(-c2ccccc2)nc1-c1ccccc1,0.4,.,12.7*,-2.9,0.4,6.5,
CCc1c(C2(O)CCCCC2)[nH]c2ccc(C#N)cc12,-0.6,-1.6,10.8*,8.4,3.1,8.1,
CC(Sc1nnc(NC2CCCCC2)s1)C(=O)Nc1ccc2c(c1)C(=O)c1ccccc1C2=O (configuration not stated),10.0*,.,2.9,30.1*,.,.,U2OS cAMP counter=-0.4;MC4R antag conf=3.3;SMARCA2 conf=2.6;VP16 Luc act=12.0*
Cc1ccc(-c2nnc(-c3ccccc3)o2)cc1,3.0,.,-2.4,5.8,.,.,
CO[C@@H]1CN(C)C(=O)c2cc(NC(=O)Nc3ccccc3Cl)ccc2OC[C@@H](C)N(S(=O)(=O)CC(F)(F)F)C[C@H]1C,.,-3.0,.,.,.,.,
CC1CC(C)(C)CC2(C1)NC(=O)N(CC(=O)OCc1ccc(Br)cc1)C2=O (configuration not stated),-1.5,-1.9,14.0*,-0.9,-0.7,6.5,
COc1ccc(CNCCC(c2ccc(OC(C)C)cc2)c2ccccc2OC)cc1 (configuration not stated),-0.6,-1.4,12.1*,9.6,11.1*,24.8*,
CCN1C(=O)/C(=C2/Sc3ccc(OC)cc3N2C)SC1=Nc1cccc(O)c1,7.0,-1.2,14.0*,13.9,16.9*,11.8,
NC(=O)CC(NC(=O)c1ccc(Br)cc1)c1ccc(NCCc2ccc(F)cc2)c([N+](=O)[O-])c1 (configuration not stated),1.1,2.4,12.6*,3.3,-0.6,3.1,
Cc1cc(C(=O)Nc2cccc3c2O[C@H](CN(C)Cc2ccncc2)[C@@H](C)CN([C@H](C)CO)C3=O)n(C)n1,.,-5.0,.,.,.,.,
COC(=O)C[C@@H]1C=C[C@@H](NC(=O)Nc2ccc(C(F)(F)F)cc2)[C@@H](CO)O1,.,0.2,.,.,.,.,
Nc1ccc(C(=O)NN2C(=O)[C@H](Cl)C2c2ccc(Cl)cc2)cc1 (some centres not stated),8.3*,6.4,-0.5,36.6*,.,.,U2OS cAMP counter=21.6*;MC4R antag conf=19.3;SMARCA2 conf=-14.9;VP16 Luc act=1.1
